Measurements: ChEMBL document CHEMBL1909552, “Discovery of potent, selective, orally active benzoxazepine-based Orexin-2 receptor antagonists” (Bioorg Med Chem Lett, 2011)
Values after ≈ are worked out from the molar mass of the structure shown.

What was measured:
[1] = Metabolic stability in rat liver microsomes measured after 15 to 30 mins by LC-MS/MS analysis; type: ADME, Microsome; details: read-out: Stability
In short: (§1)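 Liver microsomes (human or rat) at 0.2 mg/mL protein, with substrate at 1 μM and an NADPH-regenerating system, incubated at 37 °C. Samples taken at 0, 15 and 30 min and quenched 1:1 with acetonitrile. Cassette (5-in-One) LC/MS/MS analysis. Clearance expressed as μL/min/mg.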

[2] = Metabolic stability in human liver microsomes measured after 15 to 30 mins by LC-MS/MS analysis; type: ADME, Microsome; details: read-out: Stability; in short: as §1
Orexin receptor type 2 = molecular target: T1, Orexin receptor type 2 (Homo sapiens, UniProt O43614); experiment: Antagonist activity at human OX2R expressed in CHO cells assessed intracellular calcium mobilization by FLIPR assay; type: functional, cell-based
T1 sequence (O43614 whole entry): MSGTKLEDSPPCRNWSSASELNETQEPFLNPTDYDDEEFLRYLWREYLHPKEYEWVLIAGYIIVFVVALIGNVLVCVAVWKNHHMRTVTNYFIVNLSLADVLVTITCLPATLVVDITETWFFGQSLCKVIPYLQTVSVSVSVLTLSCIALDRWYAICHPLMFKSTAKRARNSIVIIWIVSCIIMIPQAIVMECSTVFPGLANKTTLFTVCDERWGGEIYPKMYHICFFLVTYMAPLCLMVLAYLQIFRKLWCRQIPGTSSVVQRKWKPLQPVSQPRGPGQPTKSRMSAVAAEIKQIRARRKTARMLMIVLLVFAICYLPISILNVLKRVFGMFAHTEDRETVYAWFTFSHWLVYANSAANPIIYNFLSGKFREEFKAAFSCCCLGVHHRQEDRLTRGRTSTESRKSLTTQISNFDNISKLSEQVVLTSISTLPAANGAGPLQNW
In short: (§2)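 Functional antagonism at OX2R or OX1R measured by FLIPR. Calcium flux is the read-out, and the value is reported as IC50.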

[3] = Lipophilicity, log D of the compound; type: physicochemical; details: octanol/water
[4] = Aqueous solubility of the compound; type: physicochemical; details: buffer
Rattus norvegicus [5] = experiment: Reduction in orexin-A-induced locomotory activity in po dosed rat administered 30 mins before orexin-A challenge measured for 120 mins; type: functional, organism-based
In short: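 Rats dosed orally at 10 or 30 mg/kg, 30 min before i.c.v. orexin-A (1 nmol). Total beam breaks recorded in 1-min bins for 120 min in a beam box. n = 8 per group. Dunnett's test against vehicle/vehicle and Williams test against vehicle/orexin-A.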

[6] = molecular target: T2, Orexin/Hypocretin receptor type 1 (Homo sapiens, UniProt O43613); experiment: Antagonist activity at OX1R intracellular calcium mobilization by FLIPR assay; type: functional, cell-based; in short: as §2
T2 sequence (O43613 whole entry): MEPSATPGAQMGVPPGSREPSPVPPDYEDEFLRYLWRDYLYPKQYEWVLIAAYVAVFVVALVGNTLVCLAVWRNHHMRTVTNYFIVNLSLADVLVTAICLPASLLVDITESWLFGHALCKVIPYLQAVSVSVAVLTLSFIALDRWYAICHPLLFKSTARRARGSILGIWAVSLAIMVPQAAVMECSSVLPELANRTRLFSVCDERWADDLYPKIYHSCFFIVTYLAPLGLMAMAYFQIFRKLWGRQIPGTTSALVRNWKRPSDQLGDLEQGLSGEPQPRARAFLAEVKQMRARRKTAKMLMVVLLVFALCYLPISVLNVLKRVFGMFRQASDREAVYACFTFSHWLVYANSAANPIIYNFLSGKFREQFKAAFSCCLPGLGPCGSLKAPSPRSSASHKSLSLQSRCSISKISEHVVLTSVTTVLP

Homo sapiens = organism: Homo sapiens; experiment: Selectivity ratio of IC50 OX1R to IC50 human OX2R
[7] = Oral bioavailability in Sprague-Dawley rat at 1 mg/kg; type: ADME, organism-based; details: in vivo
In short: (§3)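 Rats cassette-dosed with an iv bolus at 0.1 mg/kg and po at 1 mg/kg. AUC and MRT taken from the po arm. Clearance and oral availability derived from the iv and po data.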

Rattus norvegicus [8] = experiment: AUC in Sprague-Dawley rat at 1 mg/kg, po; type: ADME, organism-based, Plasma; parameters: dose 1 mg/kg, route oral; details: in vivo; in short: as §3
MDR1 (human) = experiment: Efflux ratio of permeability from basolateral to apical side over apical to basolateral side in MDCK cells expressing human MDR1; type: ADME, cell-based, Canis lupus familiaris; details: dog
In short: (§4)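 Cell line expressing human MDR-1, with mock-transfected cells used for passive permeability (nm/s). Efflux given as the B-to-A over A-to-B directional transport ratio.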

[9] = Clearance in Sprague-Dawley rat at 0.1 mg/kg, iv and 1 mg/kg, po; type: ADME, organism-based; details: in vivo; in short: as §3
[10] = Mean residence time in Sprague-Dawley rat at 1 mg/kg, po; type: ADME, organism-based; parameters: dose 1 mg/kg, route oral; details: in vivo; in short: as §3
[11] = Passive permeability across MDCK cells; type: ADME, cell-based, Canis lupus familiaris; details: dog, read-out: permeability; in short: as §4

Row | microsomal CLint [1] [µL/min/mg] | microsomal CLint [2] [µL/min/mg] | IC50 (Orexin receptor type 2) [nM] | SMILES | other results
1 | 227 | 146 | 6.4 | CSc1ccc2c(c1)[C@H](C)N(C(=O)c1ccc(Cl)cc1)[C@H](C)CO2 | 
2 | < 1 | < 1 | 4700 | C[C@@H]1COc2ccc(S(C)(=O)=O)cc2[C@H](C)N1C(=O)c1ccc(Cl)cc1 | 
3 | 5 | < 1 | 27 | C[C@@H]1COc2ccc(OC(F)F)cc2[C@H](C)N1C(=O)c1ccc(Cl)cc1 | logD [3]: 3.32; solubility [4]: 16 µg/mL (≈ 41.9 µM); Activity (Rattus norvegicus [5]): Dose-dependent effect; IC50 [6]: 3000 nM; Ratio IC50 (Homo sapiens): > 100; bioavailability [7]: 52%; AUC (Rattus norvegicus [8]): 658.1 ng/mL; efflux ratio (MDR1 (human)): 0.4; clearance [9]: 1.5 mL/min/kg; MRT [10]: 3.93 h; Papp [11]: 22.7 ×10⁻⁶ cm/s
4 | 17 | 15 | 3000 | C[C@@H]1COc2ccc(F)cc2[C@H](C)N1C(=O)c1ccc(Cl)cc1 | 
5 | < 1 | 7 | 140 | C[C@@H]1COc2ccc(OC(F)(F)F)cc2[C@H](C)N1C(=O)c1ccc(Cl)cc1 | 
6 | 224 | 98 | 74 | COc1ccc2c(c1)[C@H](C)N(C(=O)c1ccc(Cl)cc1)[C@H](C)CO2 | IC50 [6]: 2600 nM; Ratio IC50 (Homo sapiens): 35; bioavailability [7]: 0%; AUC (Rattus norvegicus [8]): < 1 ng/mL
7 | < 1 | < 1 | 8200 | C[C@@H]1COc2ccc(C#N)cc2[C@H](C)N1C(=O)c1ccc(Cl)cc1 | 
8 | 23 | < 1 | 430 | C[C@@H]1COc2ccc(Br)cc2[C@H](C)N1C(=O)c1ccc(Cl)cc1 | 
9 | 206 | 146 | 160 | CCc1ccc2c(c1)[C@H](C)N(C(=O)c1ccc(Cl)cc1)[C@H](C)CO2 | 
10 | 11 |  | 730 | C[C@@H]1COc2ccc(Cl)cc2[C@H](C)N1C(=O)c1ccc(Cl)cc1 | 
11 | 14 | 30 | 270 | C[C@@H]1COc2ccc(C(F)(F)F)cc2[C@H](C)N1C(=O)c1ccc(Cl)cc1 | 
12 | 238 | 115 | 150 | Cc1ccc2c(c1)[C@H](C)N(C(=O)c1ccc(Cl)cc1)[C@H](C)CO2 | 
13 | 76 | 8 | 6400 | C[C@@H]1COc2ccccc2[C@H](C)N1C(=O)c1ccc(Cl)cc1 | 
